The record followed here is ChEMBL document CHEMBL3351413, “Development of quinone analogues as dynamin GTPase inhibitors” (Eur J Med Chem, 2014).

Molecules are shown by their SMILES. Calls of active or inactive are those of the source. No cut-off for these calls is given here.

System in the first experiment: not listed separately
Briefly: Inhibition of phosphatidylserine-stimulated GTPase activity of sheep brain Dynamin 1 expressed in Sf21 cells assessed as inhibition of orthophosphate release from GTP by malachite green method. Also noted: species or system Ovis aries.
Details: not given
A digest of the protocol:
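DynI at 50 nM, stimulated with phosphatidylserine liposomes for 30 min. Pi release from GTP detected colorimetrically by malachite green. Compounds diluted from DMSO stocks, final DMSO at most 3.3%.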
By IC50 is commonly meant the concentration that gives 50% inhibition. In the case of `COc1ccc(CNC2=CC(=O)C(NCc3ccc(OC)cc3)=CC2=O)cc1`, the IC50 is 170 µM.

In the case of `O=C1C=C(Nc2cccc(O)c2)C(=O)C=C1Nc1cccc(O)c1`, the IC50 was 57.9 µM.

Consider `O=C(O)c1ccccc1NC1=CC(=O)c2ccccc2C1=O`, for which the concentration for half-maximal inhibition (IC50) turned out to be 314 µM.

Regarding `O=C1C=C(NCCO)C(=O)C=C1NCCO`, the IC50 was 116 µM.

With `O=C1C=C(NCCCBr)C(=O)C=C1NCCCBr`, the half-inhibitory concentration (IC50) worked out at 58 µM.

Regarding `O=C1C=C(Nc2cccc(CO)c2)C(=O)c2ccccc21`, the 50% inhibitory concentration (IC50) was found to be 30.3 µM.

Consider `O=C1C=C(Nc2ccc(O)cc2)C(=O)C=C1Nc1ccc(O)cc1`, for which the IC50 came out at 11.1 µM.

For the compound `O=C1C=C(Nc2cccc(C(=O)O)c2)C(=O)C=C1Nc1cccc(C(=O)O)c1`, the IC50 worked out at 25.4 µM.

`O=C1C=C(NCc2ccc(O)cc2)C(=O)C=C1NCc1ccc(O)cc1`: the IC50 came out at 112 µM.

For `O=C1C=C(Nc2ccc(C(=O)O)cc2)C(=O)C=C1Nc1ccc(C(=O)O)cc1`, the half-inhibitory concentration (IC50) came out at 10.6 µM.

Take `O=C1C=C(Nc2ccc(CO)cc2)C(=O)C=C1Nc1ccc(CO)cc1`: the IC50 amounted to 21.5 µM.

For `O=C1C=C(NCc2ccccc2)C(=O)C=C1NCc1ccccc1`, the IC50 came to 273 µM.

Take `COc1ccc(NC2=CC(=O)C(Nc3ccc(OC)cc3)=CC2=O)cc1`: the half-maximal inhibitory concentration (IC50) is more than 300 µM.

Take `CCCCCCNC1=CC(=O)C(NCCCCCC)=CC1=O`: the IC50 is more than 300 µM.

In the case of `O=C1C=C(Nc2ccc(O)cc2)C(=O)c2ccccc21`, the IC50 is 22.4 µM.

Regarding `O=C1C=C(Nc2cccc(O)c2)C(=O)c2ccccc21`, the IC50 is 109 µM.

As for `O=C1C=C(NCc2ccc(O)cc2)C(=O)c2ccccc21`, the IC50 was determined as 150 µM.

For `COc1cccc(NC2=CC(=O)C(Nc3cccc(OC)c3)=CC2=O)c1`, the IC50 was more than 300 µM.

Consider `O=C1C=C(Nc2ccccc2C(=O)O)C(=O)C=C1Nc1ccccc1C(=O)O`, for which the IC50 was determined as 50.2 µM.

Take `O=C1C=C(NCc2ccc(C(=O)O)cc2)C(=O)C=C1NCc1ccc(C(=O)O)cc1`: the IC50 stood at 29 µM.

On to `O=C1C=C(Nc2ccccc2Br)C(=O)C=C1Nc1ccccc1Br`, for which the IC50 worked out at 387 µM.

Take `O=C1C=C(Nc2ccc(CO)cc2)C(=O)c2ccccc21`: the IC50 was found to be 29.5 µM.

For the compound `CN(C)CCNC1=CC(=O)C(NCCN(C)C)=CC1=O`, the IC50 is more than 300 µM.

On to `O=C1C=C(Nc2ccccc2CO)C(=O)C=C1Nc1ccccc1CO`, for which the IC50 is more than 300 µM.

Another experiment deals with T1, Dynamin-2 (Rattus norvegicus) (UniProt P39052).
T1 sequence (whole entry): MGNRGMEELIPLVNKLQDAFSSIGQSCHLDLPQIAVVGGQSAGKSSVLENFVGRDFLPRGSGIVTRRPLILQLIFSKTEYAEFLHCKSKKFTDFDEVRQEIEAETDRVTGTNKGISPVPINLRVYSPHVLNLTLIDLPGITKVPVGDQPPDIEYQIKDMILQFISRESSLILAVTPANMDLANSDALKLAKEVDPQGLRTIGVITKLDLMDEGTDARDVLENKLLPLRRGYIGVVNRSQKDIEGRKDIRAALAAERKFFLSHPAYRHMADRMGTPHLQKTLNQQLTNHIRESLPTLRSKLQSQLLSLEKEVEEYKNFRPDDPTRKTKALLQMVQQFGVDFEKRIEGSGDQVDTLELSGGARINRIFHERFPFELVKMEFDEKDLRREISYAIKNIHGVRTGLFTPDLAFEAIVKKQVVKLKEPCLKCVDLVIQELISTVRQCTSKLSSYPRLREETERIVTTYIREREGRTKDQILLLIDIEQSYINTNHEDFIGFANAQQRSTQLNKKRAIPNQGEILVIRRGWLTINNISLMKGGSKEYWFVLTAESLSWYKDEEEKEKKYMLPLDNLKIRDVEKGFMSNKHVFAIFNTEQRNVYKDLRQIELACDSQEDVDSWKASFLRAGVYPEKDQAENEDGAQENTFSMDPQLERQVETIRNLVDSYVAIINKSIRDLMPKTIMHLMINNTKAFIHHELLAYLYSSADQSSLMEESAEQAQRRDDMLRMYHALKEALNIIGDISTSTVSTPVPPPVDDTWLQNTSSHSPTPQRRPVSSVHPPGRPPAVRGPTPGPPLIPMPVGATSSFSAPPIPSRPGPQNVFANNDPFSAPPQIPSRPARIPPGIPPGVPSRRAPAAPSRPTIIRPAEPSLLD
Briefly: Inhibition of phosphatidylserine-stimulated GTPase activity of recombinant rat Dynamin 2 expressed in Sf21 cells assessed as inhibition of orthophosphate release from GTP up to 300 uM by malachite green method.
Details: not given
In outline: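 His-6-tagged rat dynII from pIEx-6-transfected Sf21 cells (polyethylenimine, DNA:PEI 1:5, 48 h), purified on GST-Amph2-SH3-sepharose. Enzyme at 50 nM final was stimulated with phosphatidylserine liposomes for 90 min. GTP-derived Pi release was read colorimetrically with Malachite Green. Final DMSO was at most 3.3%.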
For the compound `O=C1C=C(NCc2ccccc2)C(=O)C=C1NCc1ccccc1`, the inhibition entry is “inactive”.

System in a further experiment: not listed separately
In words: Inhibition of phosphatidylserine-stimulated GTPase activity of sheep brain Dynamin 1 expressed in Sf21 cells assessed as inhibition of orthophosphate release from GTP up to 300 uM by malachite green method. The note with it: Ovis aries. A digest of the protocol:
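DynI at 50 nM final was stimulated with phosphatidylserine liposomes for 30 min. Orthophosphate released from GTP was detected colorimetrically by Malachite Green. Compounds came from 30 mM DMSO stocks diluted in 50% DMSO/20 mM Tris-HCl pH 7.4; final DMSO was at most 3.3%.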
Consider `O=C1C=C(NCc2cccnc2)C(=O)C=C1NCc1cccnc1`, for which the inhibition result is “inactive”.

As to `CCNC1=CC(=O)C(NCC)=CC1=O`, the inhibition result is “inactive”.

Consider `Cc1ccc(CNC2=CC(=O)C(NCc3ccc(C)cc3)=CC2=O)cc1`, for which the inhibition entry was “inactive”.

Turning to `COCCCNC1=CC(=O)C(NCCCOC)=CC1=O`, the inhibition entry was “inactive”.

Take `CSCCNC1=CC(=O)C(NCCSC)=CC1=O`: the inhibition entry was “inactive”.

Turning to `CC(C)CCNC1=CC(=O)C(NCCC(C)C)=CC1=O`, the inhibition result is “inactive”.

With `O=C1C=C(Nc2cccc(CO)c2)C(=O)C=C1Nc1cccc(CO)c1`, the inhibition result was “inactive”.

In the case of `O=C1C=C(NCc2ccccc2)C(=O)C=C1NCc1ccccc1`, the inhibition entry is “inactive”.

On to `O=C1C=C(NCCCCl)C(=O)C=C1NCCCCl`, for which the inhibition entry was “inactive”.

`Cc1ccccc1NC1=CC(=O)C(Nc2ccccc2C)=CC1=O`: the inhibition entry was “inactive”.

`O=C1C=C(NCc2ccc(F)cc2)C(=O)C=C1NCc1ccc(F)cc1`: the inhibition result was “inactive”.

As to `COCCNC1=CC(=O)C(NCCOC)=CC1=O`, the inhibition entry was “inactive”.

Turning to `COc1ccccc1NC1=CC(=O)C(Nc2ccccc2OC)=CC1=O`, the inhibition entry was “inactive”.

Take `CCCCCNC1=CC(=O)C(NCCCCC)=CC1=O`: the inhibition result was “inactive”.

As to `O=C1C=C(NCCc2ccccc2)C(=O)C=C1NCCc1ccccc1`, the inhibition result is “inactive”.

On to `O=C(O)c1cccc(NC2=CC(=O)c3ccccc3C2=O)c1`, for which the inhibition result was “inactive”.

With `CCCNC1=CC(=O)C(NCCC)=CC1=O`, the inhibition result is “inactive”.

Turning to `O=C1C=C(NCCCO)C(=O)c2ccccc21`, the inhibition entry is “inactive”.

On to `O=C1C=C(Nc2ccccc2)C(=O)C=C1Nc1ccccc1`, for which the inhibition entry is “inactive”.

For `CCCCNC1=CC(=O)C(NCCCC)=CC1=O`, the inhibition entry is “inactive”.

On to `O=C1C=C(NCc2ccccc2)C(=O)c2ccccc21`, for which the inhibition entry was “inactive”.

With `O=C(O)c1ccc(NC2=CC(=O)c3ccccc3C2=O)cc1`, the inhibition result was “inactive”.

Regarding `COc1ccc(CNC2=CC(=O)c3ccccc3C2=O)cc1`, the inhibition result was “inactive”.

Take `O=C1C=C(Nc2ccccc2)C(=O)c2ccccc21`: the inhibition entry was “inactive”.

As for `O=C1C=C(NCc2ccc(Br)cc2)C(=O)C=C1NCc1ccc(Br)cc1`, the inhibition result is “inactive”.

Regarding `C=CCNC1=CC(=O)C(NCC=C)=CC1=O`, the inhibition result is “inactive”.

Consider `O=C1C=C(NCc2ccc(Cl)cc2)C(=O)C=C1NCc1ccc(Cl)cc1`, for which the inhibition entry was “inactive”.

Take `O=C1C=C(NCCCO)C(=O)C=C1NCCCO`: the inhibition entry was “inactive”.

In the case of `O=C1C=C(NCCO)C(=O)c2ccccc21`, the inhibition result was “inactive”.

As to `O=C1C=C(NCCCCO)C(=O)C=C1NCCCCO`, the inhibition entry is “inactive”.

For another experiment, the target named is T2, Dynamin-2 (Rattus norvegicus, UniProt P39052).
T2 sequence (P39052 whole entry): T1 sequence (whole entry)
Briefly: Inhibition of phosphatidylserine-stimulated GTPase activity of recombinant rat Dynamin 2 expressed in Sf21 cells assessed as inhibition of orthophosphate release from GTP by malachite green method.
Details: not given
In outline: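 His-6-tagged rat dynII expressed in Sf21 cells after polyethylenimine transfection (48 h), purified on GST-Amph2-SH3-sepharose. Enzyme at 50 nM, stimulated with phosphatidylserine liposomes for 90 min. Pi release from GTP read colorimetrically with malachite green. Final DMSO at most 3.3%.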
As to `O=C1C=C(Nc2cccc(O)c2)C(=O)C=C1Nc1cccc(O)c1`, the IC50 is 43.7 µM.

Turning to `O=C1C=C(Nc2ccc(O)cc2)C(=O)C=C1Nc1ccc(O)cc1`, the IC50 came out at 23.6 µM.

Take `O=C1C=C(Nc2cccc(C(=O)O)c2)C(=O)C=C1Nc1cccc(C(=O)O)c1`: the IC50 came to 14.7 µM.

On to `O=C1C=C(Nc2ccc(C(=O)O)cc2)C(=O)C=C1Nc1ccc(C(=O)O)cc1`, for which the IC50 worked out at 9.1 µM.

System in another experiment: not listed separately
In words: Competitive inhibition of phosphatidylserine-stimulated GTPase activity of sheep brain Dynamin 1 expressed in Sf21 cells by Lineweaver-Burk plot method in presence of Mg2+ and GTP. The note with it: Ovis aries.
Turning to `O=C1C=C(Nc2ccc(CO)cc2)C(=O)C=C1Nc1ccc(CO)cc1`, the inhibition entry is “Active”.

For a further experiment, the target named is T3, Dynamin-1 (Homo sapiens) (UniProt Q05193).
T3 sequence (whole entry): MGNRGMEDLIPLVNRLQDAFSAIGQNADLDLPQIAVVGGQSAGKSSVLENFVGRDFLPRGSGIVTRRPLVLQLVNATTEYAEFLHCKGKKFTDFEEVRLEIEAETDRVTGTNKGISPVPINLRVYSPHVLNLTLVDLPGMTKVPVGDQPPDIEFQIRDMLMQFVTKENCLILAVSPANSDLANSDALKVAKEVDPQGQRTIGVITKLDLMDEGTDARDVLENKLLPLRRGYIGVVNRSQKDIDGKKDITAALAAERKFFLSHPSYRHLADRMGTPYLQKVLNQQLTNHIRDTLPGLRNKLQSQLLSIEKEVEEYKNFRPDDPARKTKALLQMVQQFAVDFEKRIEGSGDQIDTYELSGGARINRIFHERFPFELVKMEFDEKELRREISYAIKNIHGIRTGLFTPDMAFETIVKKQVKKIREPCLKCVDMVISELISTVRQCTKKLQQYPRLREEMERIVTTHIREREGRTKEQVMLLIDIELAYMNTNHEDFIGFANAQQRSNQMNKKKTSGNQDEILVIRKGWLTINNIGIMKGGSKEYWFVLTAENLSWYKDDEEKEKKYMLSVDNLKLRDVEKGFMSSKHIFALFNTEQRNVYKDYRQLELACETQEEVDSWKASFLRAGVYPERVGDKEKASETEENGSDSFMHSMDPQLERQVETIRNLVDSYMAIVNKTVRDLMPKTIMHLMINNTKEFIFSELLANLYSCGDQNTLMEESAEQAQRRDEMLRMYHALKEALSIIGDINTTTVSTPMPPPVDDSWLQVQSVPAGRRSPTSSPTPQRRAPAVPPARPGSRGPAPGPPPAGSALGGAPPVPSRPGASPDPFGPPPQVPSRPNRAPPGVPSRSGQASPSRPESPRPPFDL
In words: Inhibition of Dynamin 1 in serum-starved human U2OS cells assessed as inhibition of clathrin-mediated Alexa-495-cojugated transferrin uptake pretreated up to 300 uM for 30 mins by high-content imaging method. In kind it is cell-based.
Details: not given
A digest of the protocol:
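U2OS cells plated on fibronectin-coated glass to 70–80% confluency and serum-starved overnight (16 h). Pretreated with compound or 1% DMSO vehicle for 30 min, then given fluorescent transferrin for 8 min at 37 °C.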
Regarding `O=C1C=C(Nc2cccc(O)c2)C(=O)C=C1Nc1cccc(O)c1`, the inhibition entry is “inactive”.
